# High-throughput results: PubChem BioAssay, Johns Hopkins Ion Channel Center
# Kir21 inh = blocks the mouse Kir2.1 inward-rectifier potassium channel; P35561; actives 0.85% (n = 310,000); B-score at 10 µM; AID 1672; HEK293-Kir2.1, FluxOR thallium flux fluorescence; stronger effect = lower value;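 active = fluorescence ratio B-score at or below minus 3 SD of library scores, with starting-brightness B-score within 2 SD, cut at about -4.2 in these data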;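 also: channel flux triggered by added potassium and thallium sulfate stimulus; B-score of peak minus minimum fluorescence over baseline after thallium stimulus; more negative B-score means stronger Kir2.1 block with less thallium influx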
# KCNK9 block = blocks the human KCNK9 two-pore domain potassium channel; Q9NPC2; HEK293 KCNK9, FluxOR thallium flux fluorescence; stronger effect = lower value; B-score at 10 µM; actives 1.2% (n = 310,000); AID 488922;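 active = ratio B-score over 3 SD below the library mean, with starting fluorescence within 5 SD of its mean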;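 also: negative B-score means less thallium flux so channel inhibition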
# Target sequence (Q9NPC2 whole entry, looked up, the tested form may be a part): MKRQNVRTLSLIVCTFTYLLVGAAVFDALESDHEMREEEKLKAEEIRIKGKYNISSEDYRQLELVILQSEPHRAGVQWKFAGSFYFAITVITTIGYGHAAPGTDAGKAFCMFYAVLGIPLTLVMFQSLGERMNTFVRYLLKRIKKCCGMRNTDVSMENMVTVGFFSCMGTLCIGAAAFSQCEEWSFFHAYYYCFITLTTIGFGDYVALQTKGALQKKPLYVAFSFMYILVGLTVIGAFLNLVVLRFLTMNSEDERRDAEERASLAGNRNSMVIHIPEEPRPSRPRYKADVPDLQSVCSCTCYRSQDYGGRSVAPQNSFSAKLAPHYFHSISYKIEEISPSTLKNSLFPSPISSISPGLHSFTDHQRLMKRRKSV
# KCNQ1 block = blocks the human KCNQ1 potassium channel | P51787 | CHO-K1 KCNQ1, FluxOR thallium flux fluorescence; stronger effect = higher value | B-score at 10 µM | actives 1.3% (n = 310,000) | AID 2642;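 active = compounds whose thallium flux B-score, printed positive for inhibition, exceeds three library SD while starting fluorescence stays within three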;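 also: channel opened by potassium depolarization with thallium stimulus after 20 min compound exposure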
# hERG rescue = shields human hERG channel from block by proarrhythmic agents. CHO-hERG, FluxOR thallium flux, dofetilide IC70 present. activation (rescue from dofetilide block), less the hit threshold, % at 10 µM. actives 0.51% (n = 310,000). AID 1511;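 active = activation above the mean of controls blocked by dofetilide plus 5 SD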;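 also: thallium influx through hERG after potassium depolarization seen as dye fluorescence rise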
# KCNQ1 act = potentiates or activates the human KCNQ1 potassium channel; actives 0.35% (n = 310,000); B-score at 10 µM; CHO-K1 KCNQ1, thallium flux FluxOR fluorescence; stronger effect = higher value; P51787; AID 2648;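 active = fluorescence ratio B-score, a plate-corrected score, at least three library SD, with initial intensity B-score within 5 SD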
#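 Assay system: stable KCNQ1 CHO-K1 line; medium: assay buffer, equal DMSO in all wells; timing: 90 min dye loading and 20 min compound exposure, both at room temperature; technique: kinetic FluxOR thallium fluorescence, 10-s 1-Hz baseline, 110-s post-stimulus read; read-out basis: B score of baseline-normalized fluorescence ratio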
# KCNK3 block = human KCNK3 channel inhibition, primary screen. CHO-KCNK3 thallium flux, FluxOR fluorescence; stronger effect = lower value. B-score at 10 µM. actives 0.84% (n = 340,000). AID 602410;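 active = B-score under library mean minus 4 SD, starting fluorescence ratio at most library mean plus 5 SD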;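 also: more negative B-score means stronger inhibition of thallium flux through KCNK3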
# Active calls of the source: *; i = inactive; . = not tested or not shown. This is a sample that favours compounds with a hit; in the whole collection about 3.7% have one here.
SMILES,Kir21 inh,KCNK9 block,KCNQ1 block,hERG rescue,KCNQ1 act,KCNK3 block
Cc1cc(OCC(O)CNC(C)c2ccccc2)ccc1C(C)C (centres undefined),-10*,i,i,-7,i,i
COc1ccc(OC)c(S(=O)(=O)NC2CCCCNC2=O)c1 (centres undefined),0.01,i,i,-6,i,i
O=C1c2ccccc2C(Nc2ccc(F)c(Cl)c2)N1c1ccccn1 (centres undefined),0.58,i,i,-8,i,i
S=c1nc[nH]c2c1sc1nc(N3CCOCC3)c3c(c12)CCCC3,-0.28,i,i,97*,95*,i
CC1(C)CC(=O)C2=C(C1)NC1=C(C(=O)c3ccccc31)C2c1cc([N+](=O)[O-])ccc1O (centres undefined),0.34,i,6*,-13,i,i
CNCCCCOc1ccccc1-c1ccccc1,-6.4*,i,i,-5,i,i
O=S(=O)(NCCSc1ccc(Cl)cc1)c1ccc2c(c1)OCCO2,-5.4*,i,i,-2,i,i
CCOC(=O)c1c(-c2ccc(C)o2)csc1NC(=S)NC(=O)N(C)C,-0.04,i,i,14*,39*,i
CC1(C)C[C@H](O)[C@]2(CO)[C@H](O)C[C@]3(C)C(=CCC4[C@@]5(C)CC[C@H](O)C(C)(C)C5CC[C@]43C)[C@@H]2C1 (some centres undefined),.,.,.,.,.,i
O=c1c(C(c2ccc(F)cc2)c2c(O)nc3n(c2=O)CCS3)c(O)nc2n1CCS2,1,i,i,-7,i,i
CCNC(=O)NC(=O)C(C)OC(=O)c1cccn1C (centres undefined),1.3,i,i,-2,i,i
O=C(NCc1ccncc1)C(=O)NCC1OCCN1S(=O)(=O)c1cc(F)ccc1F (centres undefined),0.31,i,i,-5,i,i
CCc1ccc(OCC(=O)NNC(=O)C2CCC2)cc1,-1.5,i,i,-6,i,i
Cc1ccc(C(C)C)cc1NC(=O)Nc1ccc([N+](=O)[O-])cc1,-0.02,i,7*,-8,i,i
Cc1ccccc1CSc1nccn1-c1ccccc1,-4.4*,i,i,-8,i,i
C/C(=N/NC(=O)c1nnn(-c2nonc2N)c1COc1ccccc1)c1ccc(O)cc1,-1.3,i,i,-4,i,i
COc1ccc(-c2[nH]ncc2N=Nc2cc(C)cc(C)c2)cc1,0.67,i,i,-7,i,i
COc1cc(/C=N/O)ccc1OCc1ccc(Cl)cc1,-0.47,i,i,-6,i,.
CCn1c(SCC(=O)N2CCCc3ccccc32)nc2cccnc21,-4.9*,i,i,-14,i,i
Nc1ccn(Cc2ccccc2)n1,-1.5,i,i,41*,i,i
O=C(NC12CC3CC(CC(C3)C1)C2)N(Cc1ccccc1)Cc1ccncc1,-0.99,i,6*,-10,i,i
O=C(O)c1cc(O)ccc1NC(=O)C(c1ccccc1)c1ccccc1,-0.66,i,i,-4,i,i
CSc1nc2cc(Oc3cccc(Cl)c3Cl)c(Cl)cc2[nH]1,0.02,i,14*,-8,i,-11*
COc1cccc(NC(=O)CN(C)C(=O)c2cccc(S(=O)(=O)N3CC4(C)CC3CC(C)(C)C4)c2)c1 (centres undefined),.,.,.,.,.,i
COc1cccc(NC(=S)N(CCCN2CCCC2)Cc2cccn2Cc2ccc(Cl)cc2)c1,-8.5*,i,i,-18,i,i
SMILES,Kir21 inh,KCNK9 block,KCNQ1 block,hERG rescue,KCNQ1 act,KCNK3 block
O=C(O)c1cc(-c2cccc([N+](=O)[O-])c2)n[nH]1,-1.9,i,i,49*,i,i
CCOC(=O)C1=C(CC)Nc2ccccc2N=C1NC(=O)c1cc(S(=O)(=O)N2CCOCC2)ccc1C,.,.,.,.,.,i
O=C(CCN1C(=O)/C(=C\C=C\c2ccccc2)SC1=S)Nc1cccc(C(=O)O)c1,-0.26,i,i,45*,i,i
O=C(CCNC(=O)c1ccco1)Nc1ccc(OC(F)F)cc1,1.6,i,i,-4,i,i
CCCCC(CC)CN1C(=O)/C(=C/c2ccncc2)SC1=S (centres undefined),-3.5,i,7*,-3,i,i
Oc1c(Cl)cc(Cl)cc1C(C#Cc1ccccc1)N1CCOCC1 (centres undefined),-1.2,-7.1*,i,-11,i,i
CCC/C=N/NC(=O)c1[nH]c2c([N+](=O)[O-])cccc2c1C,0.61,i,i,-6,16*,i
Cc1cc(C)c2sc(NNC(=O)c3ccc(S(=O)(=O)N4CCc5ccccc5C4)cc3)nc2c1,0.14,i,7*,-6,i,i
O=C(Cn1ncc2c1-c1ccccc1OC2)Nc1nc2ccccc2s1,1,i,i,-9,i,i
Cc1cc(C(C)(C)C)oc1C(=O)N(CC(=O)NC1CCCC1)c1cccc(C(F)(F)F)c1,1.3,-8*,i,0,i,-9*
CC(C)(C)[C@@H]1CCC(=O)N(CC[C@H](Sc2ccccc2)c2ccccc2)CC1,-0.96,i,6*,-4,i,i
Oc1c(Br)cc(Br)cc1C=Nc1cccnc1,-0.86,i,i,-18,15*,i
CCN(CC)c1ccc(NC(=O)c2ccco2)cc1,0,i,i,-10,i,i
O=[N+]([O-])c1ccc(C2CC(c3ccccc3)=Nc3ccccc3S2)cc1 (centres undefined),-0.82,-7.9*,i,-9,i,i
O=S(=O)(NCc1ccc(Cl)cc1)c1cccc2cccnc12,-4.5*,i,i,-10,i,i
CCc1ccc(CNCc2ccc(F)cc2)cc1,-6.9*,i,i,-12,i,i
COc1ccc(-c2nn(C)c3sc(C(=O)NCc4ccco4)cc23)cc1OC,0.64,i,i,-1,i,i
CCCCOC(=O)c1ccc(NC(=S)NC(=O)c2ccco2)cc1,-1.2,i,i,0,11*,i
O=S(=O)(Nc1cccnc1Cl)c1ccc(-c2ccccc2)cc1,-1.2,i,i,-8,i,i
N#C/C(=C\c1c(N2CCC(C(N)=O)CC2)nc2ccccn2c1=O)S(=O)(=O)c1ccc(Cl)cc1,0.01,i,i,-12,i,i
C=CCN1CCC(=O)C(C(=O)OCC)=C1C(=O)OCC,.,.,.,.,.,i
